Assay results published in ChEMBL document CHEMBL1142365, “Synthesis and evaluation of stilbenylbenzoxazole and stilbenylbenzothiazole derivatives for detecting beta-amyloid fibrils” (Bioorg Med Chem Lett, 2008).

assay: Displacement of [125I]TZDM from beta amyloid protein 42
Method in brief: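 Competition binding against [125I]TZDM on pre-formed Ab42 aggregates. Mixtures incubated 3 h at room temperature. Bound and free radioligand separated by vacuum filtration through GF/B filters, then two washes with 10% EtOH at room temperature. Filter-bound radioactivity counted by gamma counter. Ki obtained by nonlinear regression of the inhibition data.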

SMILES | Ki [nM]
Nc1ccc(/C=C/c2ccc(-c3nc4cc(OCCCF)ccc4o3)cc2)cc1 | 0.45
CN(C)c1ccc(/C=C/c2ccc(-c3nc4ccc(OCCF)cc4s3)cc2)cc1 | 0.57
Nc1ccc(/C=C/c2ccc(-c3nc4cc(OCCF)ccc4s3)cc2)cc1 | 0.41
CN(C)c1ccc(/C=C/c2ccc(-c3nc4cc(OCCF)ccc4o3)cc2)cc1 | 0.44
CNc1ccc(/C=C/c2ccc(-c3nc4ccc(OCCF)cc4s3)cc2)cc1 | 0.52
CN(C)c1ccc(/C=C/c2ccc(-c3nc4cc(OCCF)ccc4s3)cc2)cc1 | 0.35
CNc1ccc(/C=C/c2ccc(-c3nc4cc(OCCF)ccc4o3)cc2)cc1 | 0.74
Nc1ccc(/C=C/c2ccc(-c3nc4ccc(OCCCF)cc4o3)cc2)cc1 | 0.59
CN(C)c1ccc(/C=C/c2ccc(-c3nc4ccc(OCCF)cc4o3)cc2)cc1 | 0.45
Nc1ccc(/C=C/c2ccc(-c3nc4ccc(OCCF)cc4o3)cc2)cc1 | 0.47
Nc1ccc(/C=C/c2ccc(-c3nc4cc(OCCCF)ccc4s3)cc2)cc1 | 0.42
CNc1ccc(/C=C/c2ccc(-c3nc4ccc(OCCF)cc4o3)cc2)cc1 | 0.5
[11CH3]Nc1ccc(-c2nc3ccc(O)cc3s2)cc1 [PITTSBURGH COMPOUND B] | 0.77
CN(C)c1ccc(/C=C/c2ccc(-c3nc4cc(OCCCF)ccc4s3)cc2)cc1 | 0.49
CNc1ccc(/C=C/c2ccc(-c3nc4ccc(OCCCF)cc4s3)cc2)cc1 | 0.48
CN(C)c1ccc(/C=C/c2ccc(-c3nc4cc(OCCCF)ccc4o3)cc2)cc1 | 0.47
CNc1ccc(/C=C/c2ccc(-c3nc4cc(OCCCF)ccc4o3)cc2)cc1 | 0.45
CN(C)c1ccc(/C=C/c2ccc(-c3nc4ccc(OCCCF)cc4o3)cc2)cc1 | 0.46
Nc1ccc(/C=C/c2ccc(-c3nc4ccc(OCCF)cc4s3)cc2)cc1 | 0.59
Nc1ccc(/C=C/c2ccc(-c3nc4ccc(OCCCF)cc4s3)cc2)cc1 | 0.55
CNc1ccc(/C=C/c2ccc(-c3nc4cc(OCCF)ccc4s3)cc2)cc1 | 0.1
CNc1ccc(/C=C/c2ccc(-c3nc4cc(OCCCF)ccc4s3)cc2)cc1 | 0.38
CNc1ccc(/C=C/c2ccc(-c3nc4ccc(OCCCF)cc4o3)cc2)cc1 | 0.68
CN(C)c1ccc(/C=C/c2ccc(-c3nc4ccc(OCCCF)cc4s3)cc2)cc1 | 0.12
Nc1ccc(/C=C/c2ccc(-c3nc4cc(OCCF)ccc4o3)cc2)cc1 | 0.32
